High-throughput results: PubChem, Broad Institute
Pf Dd2 growth: inhibitors of Plasmodium falciparum Dd2 growth. P. falciparum Dd2 growth, SYBR Green, 72 h; active compounds read low. activity change, % at 10 µM. 94,000 compounds, 2.3% hits. AID 1159554; in the data active = activity change below about -80%; inconclusive = no clear call, values can overlap the other calls
IDH1 mut inh: IDH1 R132H (human) inhibition. O75874. IDH1 R132H reductase, diaphorase/resazurin fluorescence, 60 min. inhibition, % at 10 µM. 70,000 compounds, 0.18% hits. AID 624101; in the data active = inhibition above about 34%; inconclusive = no clear call, values can overlap the other calls; inactive = below about 11%;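 note: 0% = DMSO and 100% = no enzyme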
Target sequence (O75874 whole entry R132H): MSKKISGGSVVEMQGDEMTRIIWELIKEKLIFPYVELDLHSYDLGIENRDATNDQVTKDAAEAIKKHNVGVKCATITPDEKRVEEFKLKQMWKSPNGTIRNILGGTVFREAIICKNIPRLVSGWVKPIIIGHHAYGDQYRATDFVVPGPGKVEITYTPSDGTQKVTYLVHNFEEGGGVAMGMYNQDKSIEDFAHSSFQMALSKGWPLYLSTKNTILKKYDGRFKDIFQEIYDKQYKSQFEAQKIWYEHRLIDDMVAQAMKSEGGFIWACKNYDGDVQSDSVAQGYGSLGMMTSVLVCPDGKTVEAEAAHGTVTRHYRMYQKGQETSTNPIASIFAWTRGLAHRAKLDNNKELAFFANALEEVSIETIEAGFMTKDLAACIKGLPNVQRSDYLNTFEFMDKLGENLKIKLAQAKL
T cruzi growth-1: T. cruzi proliferation inhibition | AID 624255 | T. cruzi beta-gal in NIH3T3, GalScreen luminescence, 90 h | inhibition, % at 8.34 µM | 77,000 compounds, 5.9% hits;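 active = mean inhibition above about 93%, with at least 55% of replicates each passing it, limit read from the data, passing the limit was not always enough; inconclusive = only one of those two conditions holds; inactive = neither condition holds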
KDM4C inh: KDM4C (human) demethylase inhibition | Q9H3R0 | GST-KDM4C 2-372, H3K9me3 peptide, LANCE TR-FRET | inhibition, % at 12.5 µM | 96,000 compounds, 0.15% hits;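 active = mean replicate inhibition above about 25%, with at least 55% of replicates also reaching it, limit read from the data, passing the limit was not always enough; inconclusive = only one of those two conditions met; inactive = neither condition met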
Target sequence (Q9H3R0 2-372 limits assumed): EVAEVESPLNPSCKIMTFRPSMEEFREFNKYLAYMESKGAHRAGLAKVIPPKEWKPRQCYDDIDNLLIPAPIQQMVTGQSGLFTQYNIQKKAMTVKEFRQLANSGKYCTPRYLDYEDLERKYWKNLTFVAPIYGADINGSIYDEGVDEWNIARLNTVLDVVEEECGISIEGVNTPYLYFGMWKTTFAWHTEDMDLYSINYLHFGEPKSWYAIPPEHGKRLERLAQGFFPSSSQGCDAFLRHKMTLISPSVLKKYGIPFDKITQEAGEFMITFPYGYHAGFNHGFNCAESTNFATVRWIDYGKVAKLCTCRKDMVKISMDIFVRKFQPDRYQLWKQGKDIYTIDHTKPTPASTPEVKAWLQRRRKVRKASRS
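System – N-terminal GST-fused human GASC-1 (KDM4C) fragment, residues 2-372 · Input – enzyme final amount 10 nM · Technique – LANCE TR-FRET, Eu antibody, ULight-streptavidin, EDTA, ex 340 nm, em 618/671 nm · Medium – HEPES buffer, pH 7.5, plus ascorbate · Incubation – enzyme reaction 30 min, then detection 60 min, both room temperature · Reagent – H3K9me3 peptide with Fe(II)/2OG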
T cruzi growth-2: blocks T. cruzi growth in NIH3T3 host cells; shares compounds with T cruzi growth-1; T. cruzi beta-gal in NIH3T3, GalScreen luminescence, 90 h; inhibition, % at 8.35 µM; 5,600 compounds, 72% hits; AID 651739;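 active = mean replicate inhibition above about 95% and at least 55% of replicates individually reaching it, limit read from the data; inconclusive = only one of the two criteria is met; inactive = neither criterion is met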
T cruzi growth-3: blocks T. cruzi growth in NIH3T3 host cells | T. cruzi beta-gal in NIH3T3, GalScreen luminescence, 90 h | shares compounds with T cruzi growth-1 | AID 651740 | 5,600 compounds, 21% hits | inhibition, % at 2.09 µM;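 active = mean inhibition above about 95%, with at least 55% of replicates also reaching it, limit read from the data; inconclusive = meets just one of the two conditions; inactive = meets neither condition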;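 note: plate controls were neutral control median for no effect and positive control median for full effect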
3T3 cytotox: NIH/3T3 (mouse) viability loss | 5,600 compounds, 14% hits | AID 651742 | NIH/3T3 viability, CellTiter-Glo ATP luminescence, 90 h | shares compounds with T cruzi growth-1 | cytotoxicity (signal decrease), % at 8.35 µM;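 active = mean signal decrease across replicates above about 35% based on untreated-well scatter, with enough replicates individually passing, limit read from the data; inconclusive = no rule stated though some were filed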;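 note: 0% = median of neutral control wells and 100% = median of positive control wells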
NIH3T3 tox 2: cytotoxicity in mouse NIH/3T3 fibroblasts. shares compounds with T cruzi growth-1. inhibition, % at 24.9 µM. 5,600 compounds, 56% hits. NIH/3T3 viability, CellTiter-Glo ATP luminescence, 90 h;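 active = mean loss of cell viability signal at or above a set limit, and enough replicates individually reaching it; inconclusive = meets only the mean limit or only the replicate share; inactive = meets neither condition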;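 note: 0% = median of neutral control wells and 100% = median of positive control wells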
* marks the source's active call; other numbers are inactive results; ? = inconclusive; · = not tested or not shown. Most compounds without a hit are left out; they make up all but 5.9% or so of the library.

SMILES	Pf Dd2 growth	IDH1 mut inh	T cruzi growth-1	KDM4C inh	T cruzi growth-2	T cruzi growth-3	3T3 cytotox	NIH3T3 tox 2
Cc1ccc(S(=O)(=O)N(C)C[C@H]2Oc3ncc(C#CCC(C)C)cc3C(=O)N([C@@H](C)CO)C[C@@H]2C)cc1	-47.2	-0.1	123.8*	-0.6	109.8*	74.0	-4.8	93.2*
O=C(C1CCCC1)N1CCCCN2[C@@H](CO)[C@@H](c3ccc(-c4ccncc4)cc3)[C@@H]2C1	11.6	·	48.6	·	·	·	·	·
O=C(C[C@@H]1C[C@@H]2c3cc(NC(=O)c4ccc5c(c4)OCO5)ccc3O[C@@H]2[C@H](CO)O1)NCc1ccc(Cl)cc1	-10.0	-0.2	9.2	-0.7	·	·	·	·
CCc1nc(SCC(=O)Nc2c(C)cc(C)cc2[N+](=O)[O-])n[nH]1	·	1.2	·	·	·	·	·	·
O=S(=O)(Cc1ccccc1)N1CCCCN2[C@H](CO)[C@@H](c3ccc(-c4ccc(F)cc4)cc3)[C@H]2C1	7.6	·	?	-0.1	103.4*	66.5	34.8*	104.7*
COc1ccc(S(=O)(=O)N(C)C[C@@H]2OCCCC[C@H](C)Oc3ccc(NC(=O)Nc4ccc5c(c4)OCO5)cc3C(=O)N([C@H](C)CO)C[C@@H]2C)cc1	-81.1*	·	103.0*	0.8	106.6*	89.7	10.0	10.0
C[C@@H]1CN([C@H](C)CO)S(=O)(=O)c2ccc(-c3ccncc3)cc2O[C@@H]1CN(C)Cc1ccccc1	-31.1	0.6	88.1	1.9	·	·	·	·
COc1ccc(C#Cc2ccc([C@@H]3[C@@H](CO)N4CCCCN(C(=O)Nc5ccc(F)cc5)C[C@@H]34)cc2)cc1	-29.3	·	112.5*	-1.5	102.2*	105.6*	3.7	103.6*
CC(C)NC[C@@H]1[C@H](c2ccc(C3=CCCCC3)cc2)[C@H](CO)N1C(=O)NC(C)C	-41.1	·	121.3*	-0.6	105.7*	98.1*	29.3	104.7*
Cc1ccc(F)cc1N1C(=O)COCC1=O	·	-1.2	·	·	·	·	·	·
C[C@H](CO)N1C[C@H](C)[C@H](CN(C)C(=O)c2ccc3c(c2)OCO3)Oc2ncc(C#Cc3ccccc3F)cc2C1=O	-73.5	·	56.3	-0.3	·	·	·	·
CC(C)CC#Cc1ccc2c(c1)O[C@H](CN(C)Cc1ccc(F)cc1)[C@H](C)CN([C@@H](C)CO)S2(=O)=O	-58.6	-0.1	83.7	·	·	·	·	·
COCC#Cc1ccc2c(c1)O[C@H](CN(C)Cc1ccncc1)[C@@H](C)CN([C@H](C)CO)S2(=O)=O	27.1	1.2	44.4	0.7	·	·	·	·
C[C@@H]1CCCCO[C@@H](CN(C)C(=O)Nc2ccc3c(c2)OCO3)[C@@H](C)CN([C@H](C)CO)C(=O)c2cc(NC(=O)Nc3ccc(C(F)(F)F)cc3)ccc2O1	15.6	-0.8	86.3	2.3	·	·	·	·
C[C@H](CO)N1C[C@H](C)[C@H](CN(C)C(=O)C2CCCCC2)OCCCC[C@H](C)Oc2ccc(NS(=O)(=O)c3cccs3)cc2C1=O	-47.3	-0.6	114.5*	-2.1	81.9	45.1	7.0	9.9
N#Cc1c[nH]c2ccc(NC(=O)/C=C/c3ccc(OC(F)(F)F)cc3)cc12	·	-1.2	·	·	·	·	·	·
COC(=O)CCCCCCC(=O)N/N=C/c1coc2ccccc2c1=O	·	-0.1	·	·	·	·	·	·
Cc1ccccc1NS(=O)(=O)c1ccc(Cl)c(C(=O)Nc2ccccc2C(=O)O)c1	·	1.4	·	·	·	·	·	·
CS(=O)(=O)N1[C@@H](C#N)[C@H](c2ccc(C#CC3CC3)cc2)[C@@H]1CO	-27.6	·	66.2	-5.4	·	·	·	·
CC(C)CC#Cc1ccc([C@@H]2[C@H](CO)N3CCCCN(C(=O)c4ccc5c(c4)OCO5)C[C@@H]23)cc1	-41.8	·	106.2*	1.1	103.6*	64.0	31.4	104.9*
Cc1ccc(Cl)cc1N(CC(=O)Nc1ccc(C(F)(F)F)cc1)S(C)(=O)=O	·	2.0	·	·	·	·	·	·
OCCN1CCN(C(=S)NCc2ccco2)CC1	·	-0.9	·	·	·	·	·	·
C[C@@H]1CCCCO[C@@H](CN(C)Cc2ccccc2)[C@H](C)CN([C@@H](C)CO)C(=O)c2cc(NS(=O)(=O)c3ccc(Cl)cc3)ccc2O1	-19.0	·	109.8*	-0.2	101.5*	57.1	17.0	100.3*
Cc1ccc(S(=O)(=O)N(C)CC(=O)Nc2ccccc2Cl)cc1	·	0.2	·	·	·	·	·	·
CC(C)CC#Cc1ccc2c(c1)O[C@H](CN(C)C(=O)Cc1ccccc1)[C@H](C)CN([C@@H](C)CO)S2(=O)=O	-30.9	-1.0	121.0*	3.1	99.2*	94.5	17.8	99.8*
SMILES	Pf Dd2 growth	IDH1 mut inh	T cruzi growth-1	KDM4C inh	T cruzi growth-2	T cruzi growth-3	3T3 cytotox	NIH3T3 tox 2
COc1cccc(C(=O)Nc2ccc3c(c2)OC[C@H](C)N(CCc2ccccc2)C[C@@H](C)[C@@H](OC)CN(C)C3=O)c1	-34.8	-0.3	119.1*	-1.4	108.5*	61.9	13.0	-0.6
Cc1noc(C)c1NC(=O)N(C)C[C@@H]1Oc2c(NS(=O)(=O)c3c(C)noc3C)cccc2C(=O)N([C@@H](C)CO)C[C@@H]1C	27.6	·	15.9	2.5	·	·	·	·
Cc1ccc(S(=O)(=O)Nc2ccc3c(c2)C(=O)N([C@H](C)CO)C[C@@H](C)[C@@H](CN(C)S(=O)(=O)c2ccc(F)cc2)OCCCC[C@@H](C)O3)cc1	-67.2	·	·	-0.2	·	·	·	·
c1cc(-c2nc(-c3ccc4c(c3)OCCCO4)cs2)ccc1-c1csnn1	·	0.5	·	·	·	·	·	·
O=C(Nc1ccccc1)N1CCCCN2[C@@H](CO)[C@@H](c3ccc(-c4ccccc4)cc3)[C@@H]2C1	-77.7	·	94.9	-0.2	·	·	·	·
C[C@@H]1CCCCO[C@@H](CN(C)Cc2ccccc2)[C@H](C)CN([C@H](C)CO)C(=O)c2cc(NC(=O)Nc3ccccc3)ccc2O1	-76.2	-4.3	103.0*	-0.2	105.9*	70.4	7.9	104.8*
O=C(Nc1ccccc1)N1CCCCN2[C@H](CO)[C@@H](c3ccc(C#Cc4ccccc4)cc3)[C@@H]2C1	8.7	·	109.5*	-0.5	89.4	102.9*	?	104.2*
CCc1csc(N2[C@H](C#N)[C@@H](c3ccc(-c4ccc(F)cc4)cc3)[C@H]2CO)n1	-35.5	·	106.0*	-2.3	105.6*	98.5*	0.3	?
Cc1ccccc1-c1ccc([C@H]2[C@H]3CN(S(=O)(=O)c4cn(C)cn4)CCCCN3[C@H]2CO)cc1	24.6	·	113.7*	-1.9	60.0	-18.9	19.4	?
O=C(CC1Sc2ccc(Cl)cc2NC1=O)Nc1ccc([N+](=O)[O-])cc1 (configuration not stated)	·	0.6	·	·	·	·	·	·
COc1ccc(CN(C)C[C@H]2Oc3ccc(NS(=O)(=O)c4ccc(C)cc4)cc3CC(=O)N([C@H](C)CO)C[C@H]2C)cc1	-16.8	0.5	114.7*	-5.7	107.9*	36.5	8.9	?
COc1ccc(C#Cc2ccc3c(c2)[C@H]2[C@H](CCN2C(=O)c2ccncc2)[C@H](CO)N3)cc1	-59.7	·	100.8*	0.0	107.3*	61.0	25.9	37.5*
C[C@H](CO)N1C[C@H](C)[C@H](CN(C)Cc2ccc(Oc3ccccc3)cc2)Oc2c(NC(=O)NC3CCCCC3)cccc2C1=O	5.9	·	?	0.1	99.8*	104.9*	?	51.5*
